From ChEMBL document CHEMBL4699543, “Preparation and evaluation of soluble epoxide hydrolase inhibitors with improved physical properties and potencies for treating diabetic neuropathic pain” (Bioorg Med Chem, 2020) come the findings set out here.

The nature of series [1]: Lipophilicity, logP of compound at 100 uM incubated for 90 mins by HPLC analysis. In kind it is physicochemical. The note with it: for logP: 100 µM.
The nature of series [2]: Half life in mouse at 0.3 mg/kg, po. In kind it is ADME, organism-based. The settings on record: in vivo. The method, boiled down: (§1)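 Mice (n=4) given oral gavage cassette of 4 compounds, each 0.3 mg/kg, dissolved in 20% PEG400 in oleic acid rich triglycerides; plasma PK parameters calculated by one-compartment model.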
The nature of series [3]: AUC in mouse at 0.3 mg/kg, po. The note with it: in vivo. On the set-up: dose 0.3 mg/kg. In kind it is ADME, organism-based. The method, boiled down:
as §1

The nature of series [4]: Tmax in mouse at 0.3 mg/kg, po. It counts as ADME, organism-based. The note with it: in vivo. The method, boiled down: as §1
A short description of series [5]: Cmax in mouse at 0.3 mg/kg, po. The arrangement: route oral, dose 0.3 mg/kg. It counts as ADME, organism-based. The settings on record: in vivo. In a few lines:
as §1

With `CC[C@H](C)C(=O)N1CCC(NC(=O)Nc2ccc(C(F)(F)F)cc2)CC1`, the log partition coefficient (logP) at […], 100 µM in series [1] turned out to be 3.84.
Same read-out and setting: the result for `Cc1occc1C(=O)N1CCC(NC(=O)Nc2ccc(OC(F)(F)F)cc2)CC1` reads 4.3.
Consider `CC(C)C(=O)N1CCC(NC(=O)Nc2ccc(OC(F)(F)F)c(F)c2)CC1`, for which the half-life in series [2] was 6.6 h. In series [3], this compound showed an exposure (AUC) of 10.9 µM·h. Also, the Tmax in series [4] was determined as 10 h. The compound also registered a peak concentration (Cmax) in series [5] of 423 nM.
For the compound `O=C(Nc1ccc(OC(F)(F)F)cc1)NC1CCN(C(=O)C2CCOCC2)CC1`, the half-life in series [2] was 6.3 h. Also, the logP at […], 100 µM in series [1] was found to be 3.26. In series [3], this compound gave an AUC of 6.37 µM·h. Moreover, in series [4], the time to peak (Tmax) was determined as 4.2 h. This compound also showed a Cmax in series [5] of 381 nM.
Consider `CC[C@H](C)C(=O)N1CCC(NC(=O)Nc2ccc(OC(F)(F)F)c(OC(F)(F)F)c2)CC1`, for which the lipophilicity (logP) in series [1] is given as 10.62.
In series [1], `O=C(Nc1ccc(OC(F)(F)F)c(F)c1)NC1CCN(C(=O)C2CC2)CC1` showed a log partition coefficient (logP) at […], 100 µM of 4.19.
Same read-out and setting: the result for `O=C(Nc1ccc(C(F)(F)F)cc1)NC1CCN(C(=O)c2cc[nH]c2)CC1` reads 3.26.
For `CCC(=O)N1CCC(NC(=O)Nc2ccc(OC(F)(F)F)c(F)c2)CC1`, the half-life in series [2] is 13 h. Also, the area under the curve (AUC) in series [3] turned out to be 13 µM·h. In series [4], the Tmax turned out to be 6.7 h. For the same compound, in series [5], the concentration peaked (Cmax) at 479 nM.
In turn, `CC[C@H](C)C(=O)N1CCC(NC(=O)Nc2ccc(OC(F)(F)F)c(F)c2)CC1` gave a half-life in series [2] of 3.3 h. In series [3], this compound had an AUC of 2.17 µM·h. Also, the Tmax in series [4] came out at 5.2 h. In series [5], this compound registered a Cmax of 166 nM.
Compound `O=C(Nc1ccc(C(F)(F)F)c(F)c1)NC1CCN(C(=O)C2(C(F)(F)F)CC2)CC1` displayed a lipophilicity (logP) at […], 100 µM in series [1] of 5.52.
The same measure, in the same setting: as for `O=C(Nc1ccc(C(F)(F)F)c(F)c1)NC1CCN(C(=O)C2CC2)CC1`, the figure is 3.94.
On the same count and under the same terms, the result for `O=C(Nc1ccc(OC(F)(F)F)c(F)c1)NC1CCN(C(=O)C2(C(F)(F)F)CC2)CC1` reads 5.94.
On to `CC[C@H](C)C(=O)N1CCC(NC(=O)Nc2ccc(OC(F)(F)F)c(C(F)(F)F)c2)CC1`, for which, in series [1], the logP is recorded as 9.02.
On the same count and under the same terms, as for `CC[C@H](C)C(=O)N1CCC(NC(=O)Nc2ccc(C(F)(F)F)cn2)CC1`, the figure is 3.22.
Regarding `CC[C@H](C)C(=O)N1CCC(NC(=O)Nc2ccc(OC(F)(F)F)c(Br)c2)CC1`, the logP at […], 100 µM in series [1] worked out at 8.07.
On the same count and under the same terms, as for `O=C(Nc1ccc(OC(F)(F)F)c(F)c1)NC1CCN(C(=O)N2CCOCC2)CC1`, the figure is 3.93.
In turn, `O=C(Nc1ccc(OC(F)(F)F)c(F)c1)NC1CCN(C(=O)C2CCOCC2)CC1` gave a half-life in series [2] of 4.3 h. Besides, in series [1], the log partition coefficient (logP) at […], 100 µM was 3.73. Moreover, the AUC in series [3] was 5.56 µM·h. Moreover, the Tmax in series [4] stood at 6.5 h. In series [5], this compound had a Cmax of 332 nM.
In turn, `O=C(Nc1ccc(C(F)(F)F)c(F)c1)NC1CCN(C(=O)C2CCOCC2)CC1` yielded a logP at […], 100 µM in series [1] of 3.52.
In series [1], `CCOC(=O)N1CCC(NC(=O)Nc2ccc(C(F)(F)F)c(F)c2)CC1` registered a log partition coefficient (logP) at […], 100 µM of 5.46.
Turning to `O=C(Nc1ccc(OC(F)(F)F)c(F)c1)NC1CCN(C(=O)C2CCCOC2)CC1` (stereo not given), the half-life in series [2] was 3.2 h. This compound also returned an AUC in series [3] of 0.785 µM·h. In series [4], the Tmax came out at 2.1 h. Moreover, the highest level in series [5] (Cmax) was 112 nM.
With `CCOC(=O)N1CCC(NC(=O)Nc2ccc(OC(F)(F)F)c(F)c2)CC1`, the logP at […], 100 µM in series [1] was determined as 5.94.
On the same count and under the same terms, as for `O=C(Nc1ccc(C(F)(F)F)c(F)c1)NC1CCN(C(=O)C2CCCOC2)CC1` (stereo not given), the figure is 3.84.
`O=C(Nc1ccc(C(F)(F)F)cc1)NC1CCN(C(=O)C2CCCOC2)CC1` (stereo not given) gave a lipophilicity (logP) at […], 100 µM in series [1] of 3.41.
For the compound `CCC(=O)N1CCC(NC(=O)Nc2ccc(C(F)(F)F)c(F)c2)CC1`, the logP at […], 100 µM in series [1] is 3.76.
The same measure, in the same setting: the result for `O=C(Nc1ccc(C(F)(F)F)cc1)NC1CCN(C(=O)C2=COCC2)CC1` reads 3.37; that for `CC[C@H](C)C(=O)N1CCC(NC(=O)Nc2ccc(OC(F)(F)F)c(Cl)c2)CC1`, 7.7.
The compound `O=C(Nc1ccc(OC(F)(F)F)cc1)NC1CCN(C(=O)C2CCCOC2)CC1` (racemic) gave a half-life in series [2] of 3.1 h. In series [3], this compound displayed an exposure (AUC) of 0.483 µM·h. In addition, the Tmax in series [4] is 6.5 h. This compound also came in with a Cmax in series [5] of 38 nM.

As usually defined, the logP is the decadic logarithm of the partition coefficient of the neutral form, usually between octanol and water. A low value points to lower lipophilicity. By half-life is commonly meant the time needed for the level to fall by half in the phase considered. As usually defined, the AUC is the area under the concentration-time curve, a measure of exposure. Low values mean low exposure, high ones high exposure. For orientation: Tmax means the time from dosing to the highest level. The Cmax is the highest concentration seen after dosing.
